Columns and labels:
MDA-MB-231 = assay: Cytotoxicity against human MDA-MB-231 cells assessed as decrease in cell viability after 72 hrs by CellTiter-Glo luminescence assay; type: functional, cell-based; settings: MDA-MB-231, 72 h
In short: (§1)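 Breast cancer lines were maintained in RPMI 1640 with 10% FBS and pen/strep at 37 °C and 5% CO2. Cells were plated at 1000/well, allowed 24 h, then treated 72 h with agents at 1.5–100 μM (diluted in phosphate buffer from a 100 mM DMSO stock). Paclitaxel at 0.01–10 μM served as the reference. Luminescent ATP read-out was used, with IC50 computed relative to 0.1% DMSO controls.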

MCF-10A = assay: Cytotoxicity against human MCF10A cells assessed as decrease in cell viability after 72 hrs by CellTiter-Glo luminescence assay; type: cell-based
In short: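 MCF10A (non-tumorigenic breast epithelial) cells were grown with 5% horse serum, 20 ng/mL EGF, 0.5 μg/mL hydrocortisone, 10 μg/mL insulin, and pen/strep at 37 °C and 5% CO2. Cells were seeded at 1000/well for 24 h, then exposed 72 h to 1.5–100 μM test agent diluted in phosphate buffer from a 100 mM DMSO stock. Viability was read by ATP luminescence. IC50 was calculated versus 0.1% DMSO-treated cells.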

MDA-MB-468 = assay: Cytotoxicity against human MDA-MB-468 cells assessed as decrease in cell viability after 72 hrs by CellTiter-Glo luminescence assay; type: functional, cell-based; settings: MDA-MB-468, 72 h; in short: as §1
MCF7 = assay: Cytotoxicity against human MCF7 cells assessed as decrease in cell viability after 72 hrs by CellTiter-Glo luminescence assay; type: functional, cell-based; settings: MCF7, 72 h; in short: as §1

Compound | IC50 (MDA-MB-231) [µM] | IC50 (MCF-10A) [µM] | IC50 (MDA-MB-468) [µM] | IC50 (MCF7) [µM]
CC(=O)O[C@H]1C(=O)[C@@]2(C)[C@H]([C@H](OC(=O)c3ccccc3)[C@]3(O)C[C@H](OC(=O)[C@H](O)[C@@H](NC(=O)c4ccccc4)c4ccccc4)C(C)=C1C3(C)C)[C@]1(OC(C)=O)CO[C@@H]1C[C@@H]2O [PACLITAXEL] | 0.059 | 0.0058 | 0.0061 | 0.0088
COc1cc2cc(C3C(C(C)=O)C(C(C)=O)C3c3cc4cc(OC)c(OC)cc4c4c3CN3CCCC3C4)c3c(c2cc1OC)CC1CCCN1C3 (racemic) | > 10 | > 10 | > 10 | > 10
COc1cc2cc([C@@H]3[C@@H](C(C)=O)[C@H](C(C)=O)[C@@H]3c3cc4cc(OC)c(OC)cc4c4c3CN3CCC[C@@H]3C4)c3c(c2cc1OC)C[C@@H]1CCCN1C3 | > 10 | > 10 | > 10 | > 10
COc1cc2c3c(c4ccc(OC)c(Cl)c4c2cc1OC)CN1CCCC1C3 (racemic) | 0.48 | 10.7 | 0.038 | 0.91
COc1cc2cc([C@@H]3[C@H](C(C)=O)[C@@H](C(C)=O)[C@@H]3c3cc4cc(OC)c(OC)cc4c4c3CN3CCC[C@@H]3C4)c3c(c2cc1OC)C[C@@H]1CCCN1C3 | > 10 | > 10 | 7.4 | > 10
COc1cc2cc(CO)c3c(c2cc1OC)CC1CCCN1C3 (racemic) | > 10 | > 10 | > 10 | > 10

Reference: ChEMBL document CHEMBL4130447, “A Bis-benzopyrroloisoquinoline Alkaloid Incorporating a Cyclobutane Core and a Chlorophenanthroindolizidine Alkaloid with Cytotoxic Activity from Ficus fistulosa var. tengerensis” (J Nat Prod, 2017)
